KCNK3 block – human KCNK3 channel inhibition, primary screen; CHO-KCNK3 thallium flux, FluxOR fluorescence; hits give low values; B-score at 10 µM; 340,000 tested, 0.84% active;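 active = B-score under library mean minus 4 SD, starting fluorescence ratio at most library mean plus 5 SD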;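 also: more negative B-score means stronger inhibition of thallium flux through KCNK3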
Target sequence (O14649 whole entry, looked up): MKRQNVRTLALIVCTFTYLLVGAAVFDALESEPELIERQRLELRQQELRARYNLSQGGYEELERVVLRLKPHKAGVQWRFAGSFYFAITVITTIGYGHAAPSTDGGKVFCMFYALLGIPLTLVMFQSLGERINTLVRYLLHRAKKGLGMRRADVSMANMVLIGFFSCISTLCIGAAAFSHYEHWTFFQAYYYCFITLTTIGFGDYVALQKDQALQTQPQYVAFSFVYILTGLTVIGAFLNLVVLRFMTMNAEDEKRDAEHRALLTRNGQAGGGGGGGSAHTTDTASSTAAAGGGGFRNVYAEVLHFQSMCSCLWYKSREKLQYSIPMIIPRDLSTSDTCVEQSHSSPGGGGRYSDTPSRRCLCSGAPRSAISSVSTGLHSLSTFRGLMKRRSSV
KCNQ1 inh – human KCNQ1 channel inhibition; P51787; 310,000 tested, 1.3% active; CHO-K1 KCNQ1, FluxOR thallium flux fluorescence; hits give high values; B-score at 10 µM;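 active = compounds whose thallium flux B-score, printed positive for inhibition, exceeds three library SD while starting fluorescence stays within three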;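 also: channel opened by potassium depolarization with thallium stimulus after 20 min compound exposure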
hERG rescue – compounds protecting human hERG from proarrhythmic drug block | CHO-hERG, FluxOR thallium flux, dofetilide IC70 present | activation (rescue from dofetilide block), less the hit threshold, % at 10 µM | 310,000 tested, 0.51% active;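 active = activation above the mean of controls blocked by dofetilide plus 5 SD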;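 also: thallium influx through hERG after potassium depolarization seen as dye fluorescence rise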
KCNQ1 pot – potentiators or activators of human KCNQ1 potassium channel | 310,000 tested, 0.35% active | CHO-K1 KCNQ1, thallium flux FluxOR fluorescence; hits give high values | B-score at 10 µM;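 active = fluorescence ratio B-score, a plate-corrected score, at least three library SD, with initial intensity B-score within 5 SD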
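System: CHO-K1 cells stably expressing KCNQ1 / Medium: assay buffer for compound exposure, DMSO matched across wells / Reagent: thallium- and potassium-containing depolarizing buffer / Compound: one concentration, matched DMSO / Incubation: 20 min compound pretreatment at room temperature / Measured by: kinetic FluxOR fluorescence, 10 s baseline plus 110 s post-stimulus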
KCNK9 inh – human KCNK9 channel inhibition. 310,000 tested, 1.2% active. HEK293 KCNK9, FluxOR thallium flux fluorescence; hits give low values. Q9NPC2. B-score at 10 µM;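 active = ratio B-score over 3 SD below the library mean, with starting fluorescence within 5 SD of its mean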;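 also: negative B-score means less thallium flux so channel inhibition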
KCC2 mod – modulators of human KCC2 chloride dependent transport. Q9H2X9. KCC2 cells, thallium flux FluoZin-2 fluorescence. B-score of Tl+ flux slope (higher = more flux/activation; lower = inhibition) at 10 µM. 190,000 tested, 2.2% active. AID 1456;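 active = thallium flux slope and its plate-corrected score both differing from the plate sample mean at a set confidence after two filtering rounds, in either direction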;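 also: slope of fluorescence scaled to starting intensity during 10 to 20 s after thallium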
KCC2 secondary – KCC2 (human) modulation, secondary assay; shares compounds with KCC2 mod; HEK293-KCC2, thallium flux, FluoZin2 fluorescence; hits give high values; normalised thallium flux (F/F0 slope) at 10 µM; 3,700 tested, 15% active; AID 1713;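 active = thallium flux slope above the same plate's solvent-only control mean plus 3 SD; inconclusive = the two replicate wells disagree; inactive = no significant difference from solvent-only control wells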
KCC2 bumet counter – thallium flux persisting under bumetanide in KCC2 cells, counter-screen secondary assay; shares compounds with KCC2 mod; HEK293-KCC2 + bumetanide/ouabain, thallium flux FluoZin2; hits give high values; normalized thallium flux at 10 µM; 3,700 tested, 49% active; AID 1714;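 active = thallium entry rate above the same plate's blocked-transporter control wells by more than 3 SD; inconclusive = the two repeat wells disagree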;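 also: raw slope of fluorescence over initial fluorescence between 10 and 20 s after thallium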
KCC2 secondary2 – KCC2 (human) modulation, second secondary assay; shares compounds with KCC2 mod; HEK293-KCC2, thallium flux FluoZin2 fluorescence; actives lie on both sides; F/F0 rise rate, 10–20 s post-thallium; normalized thallium flux at 10 µM; 3,700 tested, 23% active;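 active = thallium flux slope more than 3 SD above or below the plate's solvent-only control mean, mostly below; inconclusive = the two repeat wells disagreed; inactive = no significant shift from solvent-only controls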;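 also: raw slope with 0.1% DMSO as baseline and bumetanide as block control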
HEK counter1 – counter-screen for KCC2 modulators: effect in parental HEK293 cells; shares compounds with KCC2 mod; thallium flux FluoZin2, ouabain; baseline-ratio fluorescence slope, 10–20 s after thallium; thallium flux rate (normalised fluorescence) at 10 µM; 3,700 tested, 46% active;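 active = thallium flux rate significantly above the same plate's solvent-only control wells, beyond their mean plus 3 SD; inconclusive = the two replicate wells gave conflicting results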
KCC2 retest ouab – KCC2 (human) modulation, ouabain retest; shares compounds with KCC2 mod; HEK293-KCC2, thallium flux FluoZin2 fluorescence; bidirectional: low = inhibitor, high = activator; raw Tl+ flux slope (below DMSO = inhibition, above = activation) at 10 µM; 3,700 tested, 48% active;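 active = thallium flux slope beyond 3 SD from same-plate DMSO control mean in most replicates, usually higher, sometimes lower; inconclusive = repeat tests gave conflicting results; inactive = no significant difference from controls in most replicates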;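 also: slope of initial-normalized fluorescence between seconds 10 and 20 after thallium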
HEK counter2 – acts in parental HEK cells, second KCC2 counter-screen; shares compounds with KCC2 mod; HEK293 parental, thallium flux FluoZin-2 fluorescence slope; thallium flux slope at 10 µM; 3,700 tested, 33% active;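 active = thallium flux slope above the same plate's solvent-control mean plus 3 SD in both duplicate wells; inconclusive = duplicate wells that disagreed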;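 also: run without ouabain in cells lacking the KCC2 cotransporter; slope of fluorescence scaled to its starting value between 10 and 20 s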
* marks the source's active call; other numbers are inactive results; i = inactive; ? = inconclusive; · = no result given. An excerpt weighted towards active compounds, which were near 4.1% of everything screened.

SMILES | KCNK3 block | KCNQ1 inh | hERG rescue | KCNQ1 pot | KCNK9 inh | KCC2 mod | KCC2 secondary | KCC2 bumet counter | KCC2 secondary2 | HEK counter1 | KCC2 retest ouab | HEK counter2
O=C(CSc1nc2cc(Cl)ccc2s1)c1ccco1 | i | i | -7 | i | i | 13* | 0.025* | 0.036* | 0.043* | 0.03* | 0.036* | 0.033*
CCc1ccc(-n2c(=O)c3c(C)c(C(=O)N(C)C)sc3n(CC(=O)NCc3ccco3)c2=O)cc1 | i | i | -3 | i | i | 3.8* | 0.016 | 0.0046 | 0.03 | 0.0076 | 0.017 | 0.01
Cc1ccc(N=Cc2cc(Br)cc(Cl)c2O)cc1 | i | i | -5 | i | i | 0.89 | · | · | · | · | · | ·
S=c1[nH]c(-c2ccccc2)cn1/N=C/c1cccs1 | i | i | -11 | i | i | 18* | 0.023* | 0.036* | 0.033 | 0.016* | 0.029* | 0.016*
COC(=O)c1sc(NC(=S)NC(=O)c2ccccc2F)nc1C | i | i | 3 | i | i | 36* | 0.0079 | 0.037* | ? | 0.033* | 0.04* | 0.022*
CCc1c(C)nc(N2CCN(c3ccc(OC)cc3)CC2)[nH]c1=O | i | i | 2 | i | i | · | · | · | · | · | · | ·
COc1cccc(C(=O)Nc2nnc(-c3ccc(Cl)cc3)o2)c1 | i | i | -7 | i | i | 46* | ? | 0.11* | 0.095* | 0.095* | 0.1* | 0.089*
N#CC1=C(N)Oc2cc(N)ccc2C1c1cccnc1 (stereo not drawn) | i | i | -5 | i | i | 0.27 | · | · | · | · | · | ·
CCCOc1ccc(C2C(=O)N(C3CCCCC3)CC(=O)N2CCCOCC)cc1OC (stereo not drawn) | i | i | -8 | i | i | · | 0.015 | 0.0045 | 0.027 | 0.0078 | 0.015 | 0.01
CC(NC(=O)c1ccccc1Cl)NC(=O)c1ccccc1Cl | i | i | -3 | i | i | · | · | · | · | · | · | ·
Cn1c(=O)c([N+](=O)[O-])c(NCc2ccccc2Cl)c2ccccc21 | i | i | -5 | i | i | -4.5* | 0.0078 | 0.004 | ? | 0.0063* | ? | ?
O=C(Nc1cccnc1)c1ccc(COc2ccccc2Cl)o1 | i | i | -1 | i | i | -8.1* | 0.0061 | ? | 0.022* | 0.0077 | ? | 0.011
Cc1ccc(S(=O)(=O)N(C)C)cc1NC(=O)C1CCCCN1S(=O)(=O)c1ccccc1 (stereo not drawn) | i | · | · | · | · | · | · | · | · | · | · | ·
CCOc1ccccc1-n1nnnc1SCc1nc2ccccc2s1 | i | i | -16 | i | i | · | 0.015 | ? | 0.024* | 0.0058* | 0.013* | 0.0091
O=C(COc1ccc2ccc(=O)oc2c1)Nc1cccc(S(=O)(=O)N2CCCCC2)c1 | i | · | · | · | · | · | · | · | · | · | · | ·
O=C(c1ccccc1NS(=O)(=O)c1ccc(Cl)cc1)N1CCc2ccccc21 | i | i | -4 | i | i | 6.1* | 0.011 | 0.044* | 0.03 | 0.013* | 0.054* | 0.011*
Cn1c(CNC(=O)c2ccccc2F)nnc1SCC(=O)Nc1nncs1 | i | i | -3 | i | i | · | · | · | · | · | · | ·
C=CCSc1nnc(NC(=O)C23CC4CC(CC(NC(C)=O)(C4)C2)C3)s1 | i | i | -11 | i | i | · | · | · | · | · | · | ·

Source: PubChem
